Source: ChEMBL document CHEMBL1125557, “Dihydropyrimidine angiotensin II receptor antagonists” (J Med Chem, 1992)
Values joined by “and” are separate entries in the source; they are usually repeats but may differ in a detail not shown here. Equal entries are not always repeated.

Columns and labels:
Rattus norvegicus [1] = assay: In vivo antihypertensive activity against spontaneously hypertensive rats after oral administration of 10 uM/Kg dose between 18-24 hours; format: functional
Summary of the method: (§1)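 Male SHR, surgically prepared, recovered 2 weeks on regular food and water. Low-NaCl diet from 5 days before testing; furosemide 2.5 mg/kg on 3 consecutive days before testing. Compounds given orally as agar suspension. Mean arterial pressure monitored for 24 h; maximum % fall in pressure per 6-h interval, n = 8-10.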

Rattus norvegicus [2] = assay: In vivo antihypertensive activity against spontaneously hypertensive rats after oral administration of 10 uM/Kg dose between 12-18 hours; format: functional; summary of the method: as §1
Rattus norvegicus [3] = assay: Compound was tested in vivo for antagonistic activity for the 50% inhibition of AII pressor response in male rats after intravenous administration; format: functional
Summary of the method: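 Normotensive male rats received three doses of test agent iv, then AII challenge (100 ng/kg iv) 2 min later. ED50 (dose halving the AII pressor response) from simplex curve fit of log dose versus maximum percent inhibition; n = 4.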

[4] = molecular target: T1, Type-1 angiotensin II receptor B (Rattus norvegicus, UniProt P29089); assay: Inhibition of [125I]- Sar,Ile8-angiotensin II binding to rat adrenal cortical membrane angiotensin II receptor
T1 sequence (P29089 whole entry): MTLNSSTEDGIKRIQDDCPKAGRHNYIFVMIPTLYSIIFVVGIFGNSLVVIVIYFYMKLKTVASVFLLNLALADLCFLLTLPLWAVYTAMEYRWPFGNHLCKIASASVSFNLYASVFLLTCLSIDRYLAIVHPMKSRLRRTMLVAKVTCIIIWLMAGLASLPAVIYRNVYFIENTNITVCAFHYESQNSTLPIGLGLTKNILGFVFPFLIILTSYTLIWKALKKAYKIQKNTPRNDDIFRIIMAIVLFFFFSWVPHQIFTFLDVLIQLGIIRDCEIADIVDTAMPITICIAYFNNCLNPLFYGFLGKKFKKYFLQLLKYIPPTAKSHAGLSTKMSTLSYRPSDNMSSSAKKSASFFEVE

Rattus norvegicus [5] = assay: In vivo antihypertensive activity against spontaneously hypertensive rats after oral administration of 30 uM/Kg dose between 12-18 hours; format: functional; summary of the method: as §1
Oryctolagus cuniculus = organism: Oryctolagus cuniculus; assay: In vitro functional potency by antagonism of angiotensin II induced contraction of isolated rabbit aorta
Summary of the method: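 Isolated rabbit aorta contracted by angiotensin II; antagonism expressed as KB (nM, ±SEM).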

Rattus norvegicus [6] = assay: In vivo antihypertensive activity against spontaneously hypertensive rats after oral administration of 10 uM/Kg dose between 0-6 hours; format: functional; summary of the method: as §1
Rattus norvegicus [7] = assay: In vivo antihypertensive activity against spontaneously hypertensive rats after oral administration of 30 uM/Kg dose between 6-12 hours; format: functional; summary of the method: as §1
Rattus norvegicus [8] = assay: In vivo antihypertensive activity against spontaneously hypertensive rats after oral administration of 30 uM/Kg dose between 18-24 hours; format: functional; summary of the method: as §1
Rattus norvegicus [9] = assay: In vivo antihypertensive activity against spontaneously hypertensive rats after oral administration of 30 umol/kg dose between 0-6 hours; format: functional; summary of the method: as §1
Rattus norvegicus [10] = assay: In vivo antihypertensive activity against spontaneously hypertensive rats after oral administration of 10 uM/Kg dose between 6-12 hours; format: functional; summary of the method: as §1
Rattus norvegicus [11] = assay: In vivo antihypertensive activity against spontaneously hypertensive rats after oral administration of 30 uM/Kg dose between 0-6 hours; format: functional; summary of the method: as §1
Rattus norvegicus [12] = assay: In vivo antihypertensive activity against spontaneously hypertensive rats after oral administration of 30 umol/kg dose between 18-24 hours; format: functional; summary of the method: as §1
Rattus norvegicus [13] = assay: In vivo antihypertensive activity against spontaneously hypertensive rats after oral administration of 30 umol/kg dose between 6-12 hours; format: functional; summary of the method: as §1
Rattus norvegicus [14] = assay: In vivo antihypertensive activity against spontaneously hypertensive rats after oral administration of 10 umol/kg dose between 6-12 hours; format: functional; summary of the method: as §1
Rattus norvegicus [15] = assay: In vivo antihypertensive activity against spontaneously hypertensive rats after oral administration of 10 umol/kg dose between 0-6 hours; format: functional; summary of the method: as §1
Rattus norvegicus [16] = assay: In vivo antihypertensive activity against spontaneously hypertensive rats after oral administration of 30 umol/kg dose between 12-18 hours; format: functional; summary of the method: as §1

For `CCCCC1=NC(Cl)=C(C(=O)OCC)C(C)N1Cc1ccc(-c2ccccc2-c2nnn[n-]2)cc1.[K+]` (stereo unspecified), the “Decrease in blood pressure” value (Rattus norvegicus [1]) was 17%, the “Decrease in blood pressure” value (Rattus norvegicus [2]) was 15% and the ED50 (Rattus norvegicus [3]) was 1.65 µmol/kg. For the same compound, the Ki [4] was 0.0083 µM, the “Decrease in blood pressure” value (Rattus norvegicus [5]) was 19% and the Kb (Oryctolagus cuniculus; Oryctolagus cuniculus, Aorta) was 0.0053 µM. For the same compound, the “Decrease in blood pressure” value (Rattus norvegicus [6]) was 14%, the “Decrease in blood pressure” value (Rattus norvegicus [7]) was 20% and the “Decrease in blood pressure” value (Rattus norvegicus [8]) was 20%. The “Decrease in blood pressure” value (Rattus norvegicus [9]) was 23% and the “Decrease in blood pressure” value (Rattus norvegicus [10]) was 14%.
`CCCCC1=NC(C)=C(C(=O)OCC)C(C)N1Cc1ccc(-c2ccccc2C(=O)O)cc1` (stereo unspecified) gave a Ki [4] of 0.99 µM and a Kb (Oryctolagus cuniculus; Oryctolagus cuniculus, Aorta) of 0.66 µM.
In the case of `CCCCc1nc(-c2ccccc2)c(C(=O)OCC)c(=O)n1Cc1ccc(-c2ccccc2C(=O)O)cc1`, the Ki [4] is reported as 1.6 µM and the Kb (Oryctolagus cuniculus; Oryctolagus cuniculus, Aorta) is reported as 0.14 µM.
`CCCCC1=NC(c2ccccc2)=C(C(=O)OCC)C(C)N1Cc1ccc(-c2ccccc2C(=O)O)cc1` (stereo unspecified) gave a Ki [4] of 0.85 µM and a Kb (Oryctolagus cuniculus; Oryctolagus cuniculus, Aorta) of 0.63 µM.
`CCCCC1=NC(C)(C)C(C(=O)OCC)=C(Cl)N1Cc1ccc(-c2ccccc2C(=O)O)cc1` showed a Ki [4] of 0.058 µM and a Kb (Oryctolagus cuniculus; Oryctolagus cuniculus, Aorta) of 0.023 µM.
Compound `CCCCc1nc(C)c(C(=O)OCC)c(=O)n1Cc1ccc(-c2ccccc2C(=O)O)cc1` has a Ki [4] of 0.15 µM and a Kb (Oryctolagus cuniculus; Oryctolagus cuniculus, Aorta) of 0.095 µM.
For `CCCCC1=NC(C)(C)C(C(=O)OCC)=C(Cl)N1Cc1ccc(-c2ccccc2-c2nn[nH]n2)cc1`, the ED50 (Rattus norvegicus [3]) was 2.4 µmol/kg, the Ki [4] was 0.0011 µM and the “Decrease in blood pressure” value (Rattus norvegicus [5]) was 4%. For the same compound, the Kb (Oryctolagus cuniculus; Oryctolagus cuniculus, Aorta) was 0.024 µM, the “Decrease in blood pressure” value (Rattus norvegicus [7]) was 3% and the “Decrease in blood pressure” value (Rattus norvegicus [8]) was 2%. The “Decrease in blood pressure” value (Rattus norvegicus [11]) was 5%.
For `CCCCc1ncc(C(=O)OCC)c(=O)n1Cc1ccc(-c2ccccc2C(=O)O)cc1`, the Ki [4] was 0.082 µM and the Kb (Oryctolagus cuniculus; Oryctolagus cuniculus, Aorta) was 0.61 µM.
In the case of `CCCCC1=NC(Cl)=C(C(=O)OCC)C(C)N1Cc1ccc(-c2ccccc2C(=O)O)cc1` (stereo unspecified), the Ki [4] is reported as 0.041 µM and the Kb (Oryctolagus cuniculus; Oryctolagus cuniculus, Aorta) is reported as 0.07 µM.
`CCCCC1=NC(Cl)=C(C(=O)OCC)C(c2ccccc2)N1Cc1ccc(-c2ccccc2C(=O)O)cc1` (stereo unspecified) was tested, and the Kb (Oryctolagus cuniculus; Oryctolagus cuniculus, Aorta) was 1 µM.
`CCCCC1=NC(Cl)=C(C(=O)O)C(C)N1Cc1ccc(-c2ccccc2-c2nn[nH]n2)cc1` (stereo unspecified) was tested, and the ED50 (Rattus norvegicus [3]) was 0.076 µmol/kg, the Ki [4] was 0.001 µM and the “Decrease in blood pressure” value (Rattus norvegicus [5]) was 2%. The Kb (Oryctolagus cuniculus; Oryctolagus cuniculus, Aorta) was 0.00045 µM, the “Decrease in blood pressure” value (Rattus norvegicus [7]) was 0% and the “Decrease in blood pressure” value (Rattus norvegicus [8]) was 1%. The “Decrease in blood pressure” value (Rattus norvegicus [11]) was 8%.
In the case of `CCCCC1=NC(c2ccc(Cl)cc2)=C(C(=O)OCC)C(C)N1Cc1ccc(-c2ccccc2C(=O)O)cc1` (stereo unspecified), the Ki [4] is reported as 0.19 µM and the Kb (Oryctolagus cuniculus; Oryctolagus cuniculus, Aorta) is reported as 0.52 µM.
`CCCCc1nc(Cl)c(CO)n1Cc1ccc(-c2ccccc2-c2nnn[n-]2)cc1.[K+]` [LOSARTAN POTASSIUM] was tested, and the ED50 (Rattus norvegicus [3]) was 1.8 µmol/kg, the “Decrease in blood pressure” value (Rattus norvegicus [12]) was 38% and 24% and the “Decrease in blood pressure” value (Rattus norvegicus [13]) was 35%. The “Decrease in blood pressure” value (Rattus norvegicus [14]) was 20%, the Kb (Oryctolagus cuniculus) was 0.0026 µM and the “Decrease in blood pressure” value (Rattus norvegicus [9]) was 31%. For the same compound, the “Decrease in blood pressure” value (Rattus norvegicus [15]) was 13% and the “Decrease in blood pressure” value (Rattus norvegicus [16]) was 37% and 22%.
`CCCCc1nc(Cl)c(CO)n1Cc1ccc(-c2ccccc2-c2nnn[nH]2)cc1` [LOSARTAN] was tested, and the Kb (Oryctolagus cuniculus) was 0.086 µM.
